ChEMBL document CHEMBL1828592, “Synthesis and anti-microbial activity of some 1- substituted amino-4,6-dimethyl-2-oxo-pyridine-3-carbonitrile derivatives” (2011)
Active and inactive are the calls of the source. The calls are words filed in the database; no cut-off is given here.

Columns and labels:
[1] = test system: Syncephalastrum racemosum; assay: Antifungal activity against Syncephalastrum racemosum RCMB 005003 at 10 mg/ml after 3 to 4 days by agar well diffusion method; type: functional, organism-based
How it was run: (§1)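 Patient-isolated fungi, purified by single-spore isolation, were grown 3–4 days in Sabouraud dextrose broth to about 10^5 CFU/mL. 0.1 mL was spread on Sabouraud dextrose agar. Wells were sealed at the bottom with 0.8% soft agar and loaded with 100 μL sample (10 mg/mL, DMSO); DMSO was the control. Incubated 30 °C, 3–4 days. Zone read three times by caliper and averaged; mean ± SD.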

Bacillus subtilis [2] = assay: Antibacterial activity against Bacillus subtilis RCMB 000107 at 10 mg/ml after 24 hrs by diffusion agar technique; type: functional; conditions: for zone of inhibition at 10000 µg/mL: RCMB 000107, 24 h, read-out: IZ
How it was run: (§2)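 Agar well diffusion: 24 h bacterial culture pellets (approx. 10^4–10^6 CFU/mL) spread on nutrient agar, pH 7.0. Wells (6 mm) loaded with 100 μL sample at 10 mg/mL in DMSO; DMSO control. Incubated 37 °C, 24 h. Inhibition zone (mm, beyond well) measured three times by caliper and averaged; three runs per strain; mean ± SD.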

Escherichia coli [3] = assay: Antibacterial activity against Escherichia coli RCMB 000103 at 10 mg/ml after 24 hrs by diffusion agar technique; type: functional; conditions: for zone of inhibition at 10000 µg/mL: RCMB 000103, 24 h, read-out: IZ; how it was run: as §2
Aspergillus fumigatus [4] = assay: Antifungal activity against Aspergillus fumigatus RCMB 002003 at 10 mg/ml after 3 to 4 days by agar well diffusion method; type: functional; conditions: for zone of inhibition at 10000 µg/mL: read-out: IZ; how it was run: as §1
Geotrichum candidum [5] = assay: Antifungal activity against Geotrichum candidum RCMB 052006 at 10 mg/ml after 3 to 4 days by agar well diffusion method; type: functional; conditions: for zone of inhibition at 10000 µg/mL: read-out: IZ; how it was run: as §1
Candida albicans [6] = assay: Antifungal activity against Candida albicans RCMB 005002 at 10 mg/ml after 3 to 4 days by agar well diffusion method; type: functional; conditions: for zone of inhibition at 10000 µg/mL: read-out: IZ; how it was run: as §1
Pseudomonas aeruginosa [7] = assay: Antibacterial activity against Pseudomonas aeruginosa RCMB 000102 at 10 mg/ml after 24 hrs by diffusion agar technique; type: functional; conditions: for zone of inhibition at 10000 µg/mL: RCMB 000102, 24 h, read-out: IZ; how it was run: as §2
Staphylococcus aureus [8] = assay: Antibacterial activity against Staphylococcus aureus RCMB 000106 at 10 mg/ml after 24 hrs by diffusion agar technique; type: functional; conditions: for zone of inhibition at 10000 µg/mL: RCMB 000106, 24 h, read-out: IZ; how it was run: as §2
Candida albicans [9] = assay: Antifungal activity against Candida albicans RCMB 005002 at 30 ug/ml after 3 to 4 days by agar well diffusion method; type: functional; conditions: read-out: IZ
How it was run: (§3)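 Reference antifungal tested at 30 μg/mL, 100 μL per well, on Sabouraud dextrose agar spread with 0.1 mL of a fungal culture at about 10^5 CFU/mL. Wells were bottom-sealed with 0.8% soft agar. Incubated 30 °C, 3–4 days. Inhibition zone (mm) measured three times by caliper and averaged; mean ± SD.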

Aspergillus fumigatus [10] = assay: Antifungal activity against Aspergillus fumigatus RCMB 002003 at 30 ug/ml after 3 to 4 days by agar well diffusion method; type: functional; conditions: read-out: IZ; how it was run: as §3
[11] = test system: Syncephalastrum racemosum; assay: Antifungal activity against Syncephalastrum racemosum RCMB 005003 at 30 ug/ml after 3 to 4 days by agar well diffusion method; type: functional; conditions: read-out: IZ; how it was run: as §3
Geotrichum candidum [12] = assay: Antifungal activity against Geotrichum candidum RCMB 052006 at 30 ug/ml after 3 to 4 days by agar well diffusion method; type: functional; conditions: read-out: IZ; how it was run: as §3
Bacillus subtilis [13] = assay: Antibacterial activity against Bacillus subtilis RCMB 000107 at 30 ug/ml after 24 hrs by diffusion agar technique; type: functional; conditions: RCMB 000107, 24 h, read-out: IZ
How it was run: (§4)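 Reference antibiotic tested at 30 μg/mL, 100 μL per 6 mm well in agar diffusion on nutrient agar (pH 7.0) seeded with approx. 10^4–10^6 CFU/mL bacteria. Incubated 37 °C for 24 h. Inhibition zone beyond well diameter (mm) read by caliper in triplicate and averaged; mean ± SD.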

Escherichia coli [14] = assay: Antibacterial activity against Escherichia coli RCMB 000103 at 30 ug/ml after 24 hrs by diffusion agar technique; type: functional; conditions: RCMB 000103, 24 h, read-out: IZ
How it was run: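 Agar well diffusion on nutrient agar (pH 7.0) spread with centrifuged bacterial pellets from a 24 h culture, about 10^4–10^6 CFU/mL. Wells receive 100 µL of sample in DMSO: tested samples at 10 mg/mL, standard antibiotic at 30 μg/mL, DMSO as control. Incubation is 37 °C for 24 h. Inhibition zone in mm beyond the 6 mm well is measured three times by caliper and averaged. Three runs, mean ± SD.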

Pseudomonas aeruginosa [15] = assay: Antibacterial activity against Pseudomonas aeruginosa RCMB 000102 at 30 ug/ml after 24 hrs by diffusion agar technique; type: functional; conditions: RCMB 000102, 24 h, read-out: IZ; how it was run: as §4
Staphylococcus aureus [16] = assay: Antibacterial activity against Staphylococcus aureus RCMB 000106 at 30 ug/ml after 24 hrs by diffusion agar technique; type: functional; conditions: RCMB 000106, 24 h, read-out: IZ; how it was run: as §4

SMILES	inhibition zone (IZ) [1]	inhibition zone (IZ) (Escherichia coli [3])	zone of inhibition at 10000 µg/mL (Aspergillus fumigatus [4]) [mm]	zone of inhibition at 10000 µg/mL (Geotrichum candidum [5]) [mm]	zone of inhibition at 10000 µg/mL (Candida albicans [6]) [mm]	inhibition zone (IZ) (Pseudomonas aeruginosa [7])	zone of inhibition at 10000 µg/mL (Bacillus subtilis [2]) [mm]	zone of inhibition at 10000 µg/mL (Escherichia coli [3]) [mm]	zone of inhibition at 10000 µg/mL (Staphylococcus aureus [8]) [mm]	also measured
Cc1ccc2nc(Cl)c(/C=N/n3c(C)cc(C)c(C#N)c3=O)cc2c1	inactive	inactive	14.5	13.2	12.4	inactive				inhibition zone (IZ) (Bacillus subtilis [2]): inactive; inhibition zone (IZ) (Staphylococcus aureus [8]): inactive
Cc1cc(C)n(N2C(=O)c3ccccc3C2=O)c(=O)c1C#N	inactive		19.2	21.4	18.2	inactive	25.4	10.8	24.4	
Cc1cc(C)n(/N=C/c2cc3ccccc3n3nnnc23)c(=O)c1C#N	inactive		11.2	13.4	11.4	inactive	17.3	9.3	18.6	
Cc1cc(C)n(/N=C/c2cccs2)c(=O)c1C#N	inactive	inactive	11	13	12				14	inhibition zone (IZ) (Bacillus subtilis [2]): inactive; zone of inhibition at 10000 µg/mL (Pseudomonas aeruginosa [7]): 14 mm
Cc1cc(C)n(N)c(=O)c1C#N	inactive						17	22.8	14	inhibition zone (IZ) (Aspergillus fumigatus [4]): inactive; inhibition zone (IZ) (Geotrichum candidum [5]): inactive; inhibition zone (IZ) (Candida albicans [6]): inactive; zone of inhibition at 10000 µg/mL (Pseudomonas aeruginosa [7]): 21.4 mm
COc1ccc(-c2cc(-c3cccs3)nc3sc(C(=O)Nn4c(C)cc(C)c(C#N)c4=O)c(N)c23)cc1	inactive	inactive	11.1	14	10	inactive	14.2		13	
Cc1cc(C)n(N/C=C(\Nn2c(C)cc(C)c(C#N)c2=O)c2ccccc2)c(=O)c1C#N	inactive		10	12	11	inactive	13.5	11.5	15	
CCC(C)n1ncn(-c2ccc(N3CCN(c4ccc(OCC5COC(Cn6cncn6)(c6ccc(Cl)cc6Cl)O5)cc4)CC3)cc2)c1=O (centres undefined) [ITRACONAZOLE]										zone of inhibition at 30 µg/mL (Candida albicans [9]): 26 mm; zone of inhibition at 30 µg/mL (Aspergillus fumigatus [10]): 28 mm; zone of inhibition at 30 µg/mL [11]: 22 mm; zone of inhibition at 30 µg/mL (Geotrichum candidum [12]): 27 mm
Clc1ccccc1C(c1ccccc1)(c1ccccc1)n1ccnc1 [CLOTRIMAZOLE]										zone of inhibition at 30 µg/mL (Candida albicans [9]): 18 mm; zone of inhibition at 30 µg/mL (Aspergillus fumigatus [10]): 26 mm; zone of inhibition at 30 µg/mL [11]: 20 mm; zone of inhibition at 30 µg/mL (Geotrichum candidum [12]): 23 mm
Cc1cc(C)n(/N=C/c2cn(-c3ccccc3)nc2-c2cc3ccccc3o2)c(=O)c1C#N	inactive		14.2	16.5	15.5	inactive	23.2	11.5	21.2	
CC1(C)S[C@@H]2[C@H](NC(=O)Cc3ccccc3)C(=O)N2[C@H]1C(=O)O [PENICILLIN G]										zone of inhibition at 30 µg/mL (Bacillus subtilis [13]): 32.6 mm; zone of inhibition at 30 µg/mL (Escherichia coli [14]): 33.6 mm; zone of inhibition at 30 µg/mL (Pseudomonas aeruginosa [15]): 28.3 mm; zone of inhibition at 30 µg/mL (Staphylococcus aureus [16]): 29.5 mm
CN[C@@H]1[C@H](O[C@H]2[C@H](O[C@H]3[C@H](O)[C@@H](O)[C@H](N=C(N)N)[C@@H](O)[C@@H]3N=C(N)N)O[C@@H](C)[C@]2(O)C=O)O[C@@H](CO)[C@H](O)[C@H]1O [STREPTOMYCIN]										zone of inhibition at 30 µg/mL (Bacillus subtilis [13]): 29 mm; zone of inhibition at 30 µg/mL (Escherichia coli [14]): 25 mm; zone of inhibition at 30 µg/mL (Pseudomonas aeruginosa [15]): 24 mm; zone of inhibition at 30 µg/mL (Staphylococcus aureus [16]): 25 mm
Cc1cc(C)n(/N=C/c2cc3ccccc3nc2Cl)c(=O)c1C#N	inactive	inactive	13.3	12.4	10.2	inactive				inhibition zone (IZ) (Bacillus subtilis [2]): inactive; inhibition zone (IZ) (Staphylococcus aureus [8]): inactive
Cc1ccc2c(c1)cc(/C=N/n1c(C)cc(C)c(C#N)c1=O)c1nnnn12	inactive		15.2	18.4	15.4	inactive	24.3	11.2	23.2	
Cc1cc(C)n(N2C(=O)c3c(Br)c(Br)c(Br)c(Br)c3C2=O)c(=O)c1C#N	inactive		22.5	23.5	20.2	inactive	26.4	12.6	26.4	
Cc1cc(C)n(NC(=O)C(=O)CC(=O)c2cc3ccccc3o2)c(=O)c1C#N	inactive					inactive	21.8	7.4	20.4	inhibition zone (IZ) (Aspergillus fumigatus [4]): inactive; inhibition zone (IZ) (Geotrichum candidum [5]): inactive; inhibition zone (IZ) (Candida albicans [6]): inactive
Cc1cc(C)n(NC(=O)Nc2ccccc2)c(=O)c1C#N	inactive		9.2	10.4	7.4	inactive	10.4	11.4	7.2	
Cc1cc(C)n(NC(=S)Nc2ccccc2)c(=O)c1C#N	inactive	inactive	10.2	12	11	inactive	13.5		15	
Cc1cc(C)n(/N=C/c2ccc(F)cc2)c(=O)c1C#N	inactive	inactive				inactive	15.2		14.9	inhibition zone (IZ) (Aspergillus fumigatus [4]): inactive; inhibition zone (IZ) (Geotrichum candidum [5]): inactive; inhibition zone (IZ) (Candida albicans [6]): inactive
Cc1cc(C)n(/N=C/c2c(C)nn(-c3ccccc3)c2Cl)c(=O)c1C#N	inactive	inactive	10.3	11.5	13.2	inactive				inhibition zone (IZ) (Bacillus subtilis [2]): inactive; inhibition zone (IZ) (Staphylococcus aureus [8]): inactive
